In ChEMBL document CHEMBL3785029, “Synthesis and Characterization of Fatty Acid Conjugates of Niacin and Salicylic Acid” (J Med Chem, 2016) one finds Drug metabolism, inhibition and AUClast data, which are given here for two compounds.

SMILES strings stand for the structures. Activity calls are given as the source filed them. The calls are words filed in the database; no cut-off is given here.

Data set [1] deals with Plasma. The experiment in a line: Drug metabolism in Sprague-Dawley rat plasma assessed as N-(2-aminoethyl)-2-hydroxy-benzamide formation at 300 mg/kg, po measured up to 24 hrs post dose. It counts as ADME, organism-based. To be noted: in vivo. In a few lines:
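Single oral dose of 300 mg/kg to Sprague Dawley rats. Plasma collected at 0, 0.5, 1, 2, 4, 8 and 24 hr. Analytes were the parent, the salicylate-linker and linker-DHA metabolites, salicylic acid and salicyluric acid; Cmax and AUClast derived.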

For a further data set, the system named is Muscle tissue. Put plainly: Drug metabolism in Sprague-Dawley rat muscle assessed as salicylic acid formation at 300 mg/kg, po administered for 7 days measured 4 hrs post dose on day 7. The format is ADME, organism-based. The following applies: in vivo. In a few lines: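 Male Sprague Dawley rats, groups of 4, dosed orally at 300 mg/kg once daily for 14 days. Animals killed on days 1, 3, 7 and 14, with plasma, brain, epididymal fat, liver and muscle taken 4 hr after dosing. Parent, salicylic acid and salicyluric acid were measured.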

The next data set relates to Mus musculus. Put plainly: Inhibition of VLDL cholesterol levels in po dosed ApoE*3-Leiden mouse plasma administered for 16 weeks. The format is functional, organism-based. In a few lines: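 Transgenic ApoE*3-Leiden mice on high-cholesterol Western-type diet dosed over 16 weeks; plasma PCSK9, total cholesterol, triglycerides and lipoprotein profile (VLDL, LDL) assessed at study end.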

In data set [2] the test system is Plasma. The experiment in a line: Drug metabolism in Sprague-Dawley rat plasma assessed as niacin linker metabolite N-(2-aminoethyl)nicotinamide formation at 300 mg/kg, qd administered through oral gavage for 7 days measured 2 hrs post last dose by LC/MS/MS analysis. The following applies: in vivo. It counts as ADME, organism-based.
Another data set has as its system Rattus norvegicus. Put plainly: AUClast in Sprague-Dawley rat assessed as nicotinuric acid at 100 mg/kg, po administered as single dose measured up to 6 hrs post dose by LC/MS/MS analysis. Also noted: dose 100 mg/kg, time < 6 hr, route oral. The format is ADME, organism-based. To be noted: in vivo. In outline: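 Single oral dose to Sprague Dawley rats; plasma collected at 0.25, 0.5, 1, 2, 4 and 6 hr; analytes in plasma quantified by LC/MS/MS.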

For the compound `CC/C=C\C/C=C\C/C=C\C/C=C\C/C=C\C/C=C\CCC(=O)NCCNC(=O)c1ccccc1O` [EDASALONEXENT], the Drug metabolism entry is listed as “metabolite_detected” with Plasma [1] and 265.73 ng/g in the data set with Muscle tissue.
Take `CC/C=C\C/C=C\C/C=C\C/C=C\C/C=C\CCCC(=O)NCCNC(=O)c1cccnc1`: the inhibition entry in the data set with Mus musculus was “Active”. Also, in the data set on Plasma [2], the Drug metabolism was found to be 2296 ng/mL. Moreover, the AUClast in the data set on Rattus norvegicus was determined as 3484 ng·h/mL.
